According to ChEMBL document CHEMBL4477186, “Structurally Diverse Metabolites from the Soft Coral Sinularia verruca Collected in the South China Sea” (J Nat Prod, 2016):
The source made the active and inactive calls. No cut-off for these calls is given here.

How the values were obtained:
Peritoneal macrophage [1] = assay: Antiinflammatory activity against C57BL6J mouse peritoneal macrophages assessed as inhibition of LPS-induced NO production at 30 uM incubated for 1 hr followed by stimulation with LPS for 24 hrs by Griess assay; assay type: functional
How it was run: (§1)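 Mouse peritoneal macrophages stimulated with lipopolysaccharide; nitric oxide production measured following an earlier protocol. Test compounds taken from 30 mM DMSO stocks and diluted to 1–30 μM final. Dexamethasone in DMSO served as positive control.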

[2] = tested on: Human immunodeficiency virus 1; assay: Antiviral activity against HIV1 infected in human CEM-SS cells assessed as inhibition of virus-induced cytopathic effect after 6 days by XTT assay; assay type: functional, organism-based; settings: for EC50: Human immunodeficiency virus 1, CEM-SS, 144 h
How it was run: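 NCI XTT-tetrazolium primary anti-HIV screen. CEM-SS cells kept in phenol red-free RPMI 1640 with 5% FBS, gentamicin and 2 mM L-glutamine; 1 × 10⁴ cells per well infected with HIV-1 RF (Haitian variant) at MOI 0.6. Compounds predissolved in DMSO, diluted in medium; AZT positive control. Quadruplicate infected wells, 6 days, 37 °C, 5% CO₂; cell growth by XTT; EC50 and maximal protection derived.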

CEM-SS = assay: Cytotoxicity against human CEM-SS cells assessed as growth inhibition after 6 days by XTT assay; assay type: cell-based; settings: 144 h
How it was run: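 Uninfected CEM-SS cells (1 × 10⁴ per well, duplicate wells) grown alongside the infected cultures in phenol red-free RPMI 1640 with 5% FBS, gentamicin and 2 mM L-glutamine. Compounds diluted from DMSO into medium. Incubation 6 days at 37 °C under 5% CO₂; growth estimated by XTT read-out; IC50 derived.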

Peritoneal macrophage [3] = assay: Antiinflammatory activity against C57BL6J mouse peritoneal macrophages assessed as inhibition of LPS-induced NO production incubated for 1 hr followed by stimulation with LPS for 24 hrs by Griess assay; assay type: functional, cell-based; how it was run: as §1

CC(=O)CC/C=C(/C)C[C@@H]1CC(C)(C)CC1=O
inhibition at 30 µM (Peritoneal macrophage [1]): < 50%
inhibition [2]: inactive

CCOC(=O)CCCCCCCCCCCC[C@]1(O)OC(=O)C(C)=C1C
inhibition at 30 µM (Peritoneal macrophage [1]): < 50%
inhibition [2]: inactive

CCCCC[C@]1(O)OC(=O)C(C)=C1C
inhibition at 30 µM (Peritoneal macrophage [1]): < 50%
inhibition [2]: inactive

C/C(=C\CC[C@]1(C)C=Cc2cc(O)c(C)cc2O1)Cc1cc(C)co1 [CAPILLOBENZOPYRANOL]
inhibition at 30 µM (Peritoneal macrophage [1]): < 50%
inhibition [2]: inactive

C/C1=C/C2=C(CC(C)(C)C2)[C@H](C)CC[C@@H]1O
inhibition at 30 µM (Peritoneal macrophage [1]): < 50%
inhibition [2]: inactive

CCO[C@@]1(CCCCCCCCCCCCC(=O)O)OC(=O)C(C)=C1C
inhibition at 30 µM (Peritoneal macrophage [1]): < 50%
inhibition [2]: inactive

COC(=O)C(C)CCCC(C)(O)CCC1=C(C)C(=O)C(C)=C(C)C1=O (stereo not given)
inhibition at 30 µM (Peritoneal macrophage [1]): < 50%
inhibition [2]: inactive

CCCCC[C@@]1(O)C(C)=C(C)C(=O)[C@H]1COCC (relative stereo)
IC50 (CEM-SS): 66 µM
IC50 (Peritoneal macrophage [3]): 26 µM
%max [2]: 75%
EC50 [2]: 30 µM

CCOC(=O)CC[C@]1(O)OC(=O)C(C)=C1C
inhibition at 30 µM (Peritoneal macrophage [1]): < 50%
inhibition [2]: inactive

CCOC(=O)C1=CN2CC[C@]3(O)c4ccccc4N([C@H]1C)[C@H]23
inhibition at 30 µM (Peritoneal macrophage [1]): < 50%
inhibition [2]: inactive

CCCC[C@@H]1C(=O)C(C)=C(C)[C@]12CCC(=O)O2
inhibition at 30 µM (Peritoneal macrophage [1]): < 50%
inhibition [2]: inactive

COC(=O)C(C)CCCC1(C)CCc2c(C)c(O)c(C)c(C)c2O1 (stereo not given)
inhibition at 30 µM (Peritoneal macrophage [1]): < 50%
inhibition [2]: inactive

CC1=C[C@@]2(C=C(C)[C@@H]3CC[C@@]4(C)Oc5cc(C)c(O)cc5[C@@H]2[C@@H]34)OC1=O
inhibition at 30 µM (Peritoneal macrophage [1]): < 50%
inhibition [2]: inactive

CCCC[C@@H]1C(=O)C(C)=C(C)[C@]1(O)CCC(=O)OCC
IC50 (Peritoneal macrophage [3]): 24 µM
inhibition [2]: inactive

CCCCC[C@@]1(O)C(C)=C(C)C(=O)[C@H]1CO (relative stereo)
IC50 (CEM-SS): 79 µM
IC50 (Peritoneal macrophage [3]): 28 µM
%max [2]: 86%
EC50 [2]: 34 µM

C[C@@H]1CC[C@]2(O)O[C@]13CC(C)(C)CC3=C[C@@]2(C)O
inhibition at 30 µM (Peritoneal macrophage [1]): < 50%
inhibition [2]: inactive

C=C1C(=O)C(C)=C(C)[C@@]1(O)CCCCC
inhibition at 30 µM (Peritoneal macrophage [1]): < 50%
IC50 (CEM-SS): 6.3 µM
%max [2]: 52%
EC50 [2]: 5.8 µM
